By Km is commonly meant the concentration of substrate that gives half-maximal velocity. Usually kcat stands for the number of substrate molecules converted per active site and unit of time at saturation. One may read the kcat/Km as the second-order rate constant that governs catalysis at low substrate concentration.

Residue numbers refer to the chain shown, from its start. In names and notes the source's numbering stands.

The target in one data set is T1, Psp2,6ST(15–501)-His6 (Photobacterium sp. JT-ISH-224, UniProt A8QYL1, A366G).
T1 sequence (A8QYL1 15-501 A366G): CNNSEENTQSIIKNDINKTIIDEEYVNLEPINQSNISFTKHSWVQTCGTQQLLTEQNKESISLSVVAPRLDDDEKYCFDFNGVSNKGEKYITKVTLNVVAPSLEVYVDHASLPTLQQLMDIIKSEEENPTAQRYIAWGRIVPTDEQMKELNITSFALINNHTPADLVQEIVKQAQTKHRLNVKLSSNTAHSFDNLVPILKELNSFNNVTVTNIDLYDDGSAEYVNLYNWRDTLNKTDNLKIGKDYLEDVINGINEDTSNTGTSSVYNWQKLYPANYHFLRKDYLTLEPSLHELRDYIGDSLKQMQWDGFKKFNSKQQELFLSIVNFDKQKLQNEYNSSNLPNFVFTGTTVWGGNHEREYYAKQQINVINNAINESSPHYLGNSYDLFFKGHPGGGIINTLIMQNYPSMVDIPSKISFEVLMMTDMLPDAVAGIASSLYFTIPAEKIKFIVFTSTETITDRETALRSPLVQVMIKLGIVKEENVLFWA
As to the kind of experiment: sialyltransfer, HPLC with fluorescence detection, Michaelis-Menten fit. Format: biochemical. The note with it: 20 °C, labelled compound.

Another data set concerns the target T2, His6-Pd2,6ST(16–497) (Photobacterium damselae, UniProt O66375).
T2 sequence (O66375 16-497): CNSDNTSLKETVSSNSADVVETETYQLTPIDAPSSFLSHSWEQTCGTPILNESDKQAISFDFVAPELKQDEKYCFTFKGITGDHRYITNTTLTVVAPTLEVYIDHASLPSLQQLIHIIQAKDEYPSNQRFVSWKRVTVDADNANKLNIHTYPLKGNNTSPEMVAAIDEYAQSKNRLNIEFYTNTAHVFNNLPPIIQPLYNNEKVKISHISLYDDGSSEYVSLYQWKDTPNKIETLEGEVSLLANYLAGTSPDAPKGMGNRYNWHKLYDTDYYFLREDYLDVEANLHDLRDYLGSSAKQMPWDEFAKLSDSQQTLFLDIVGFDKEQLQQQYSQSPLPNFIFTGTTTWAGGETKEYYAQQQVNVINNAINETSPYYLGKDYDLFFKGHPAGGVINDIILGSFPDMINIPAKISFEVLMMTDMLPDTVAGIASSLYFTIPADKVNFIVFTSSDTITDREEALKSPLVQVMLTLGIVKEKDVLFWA
Briefly: donor hydrolysis, capillary electrophoresis, Michaelis-Menten fit. Format: biochemical. The conditions noted are these: donor hydrolysis (water as acceptor); pH 8.0; 37 °C. Put shortly: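 Recombinant enzyme (6 μM) was incubated with CMP-Neu5Ac (10, 20, 40, 60, 80 and 100 mM) in 200 mM Tris-HCl pH 8.0 for 20 min, with no acceptor, in duplicate. Reactions were stopped with ethanol and centrifuged. Supernatants were run by capillary electrophoresis in 25 mM sodium tetraborate pH 9.4, with PDA detection at 200 and 254 nm. Kinetic parameters came from a Michaelis-Menten fit of the duplicate means.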

Substrate in data set [1]: CC(=O)N[C@H]1[C@H]([C@H](O)[C@H](O)CO)O[C@](OP(=O)(O)OC[C@H]2O[C@@H](n3ccc(N)nc3=O)[C@H](O)[C@@H]2O)(C(=O)O)C[C@@H]1O
As to the kind of experiment: donor hydrolysis, capillary electrophoresis, Michaelis-Menten fit. The class given is biochemical, Photobacterium sp. JT-ISH-224. The conditions noted are these: donor hydrolysis (water as acceptor), pH 8.0, 20 °C.

Substrate in data set [2]: Cc1cc(=O)oc2cc(O[C@@H]3O[C@H](CO)[C@@H](O[C@@H]4O[C@H](CO)[C@H](O)[C@H](O)[C@H]4O)[C@H](O)[C@H]3O)ccc12
As to the kind of experiment: sialyltransfer, HPLC with fluorescence detection, Michaelis-Menten fit. Format: biochemical, Photobacterium sp. JT-ISH-224. The conditions noted are these: CMP-Neu5Ac 1.0 mM, pH 8.0, 20 °C.

Substrate in data set [3]: CC(=O)N[C@H]1[C@H]([C@H](O)[C@H](O)CO)O[C@](OP(=O)(O)OC[C@H]2O[C@@H](n3ccc(N)nc3=O)[C@H](O)[C@@H]2O)(C(=O)O)C[C@@H]1O
The data set is described as above. The class given is biochemical, Photobacterium sp. JT-ISH-224. The conditions noted are these: LacβMU 1.0 mM as acceptor, pH 8.0, 20 °C.

As for `CC(=O)N[C@H]1[C@@H](O[C@H](C)[C@H](N)C(=O)O)O[C@H](CO)[C@H](O)[C@@H]1O` [GalNAcαThr], at Psp2,6ST(15–501)-His6 (CMP-Neu5Ac 4.0 mM, pH 8.0), the Michaelis-Menten constant (Km) stood at 7.2 ± 3 mM.

On to `CC(=O)N[C@H]1[C@@H](OC[C@H](N)C(=O)O)O[C@H](CO)[C@H](O)[C@@H]1O` [GalNAcαSer], for which the Km at Psp2,6ST(15–501)-His6 (CMP-Neu5Ac 2.0 mM, pH 8.0) was 1.7 ± 0.7 mM.

In the case of GalNAcα2AA, at Psp2,6ST(15–501)-His6 (CMP-Neu5Ac 4.0 mM, pH 5.0), the Km was determined as 5.5 ± 1 mM.

Consider `CC(=O)N[C@H]1[C@H]([C@H](O)[C@H](O)CO)O[C@](OP(=O)(O)OC[C@H]2O[C@@H](n3ccc(N)nc3=O)[C@H](O)[C@@H]2O)(C(=O)O)C[C@@H]1O` [CMP-Neu5Ac], for which the “Km (mM)” value at His6-Pd2,6ST(16–497) is recorded as “(1.8±0.4)×10 mM”.

B1: Psp2,6ST(15–501)-His6 (Photobacterium sp. JT-ISH-224) (protein)
chain: T1 sequence (A8QYL1 15-501 A366G) with G352A
As for B1, in data set [1], the catalytic constant (kcat) was 4.83 ± 0.5 s⁻¹ and the kcat/Km amounted to 283 M⁻¹ s⁻¹.

B2: Psp2,6ST(15–501)-His6 (Photobacterium sp. JT-ISH-224; A366G) (protein)
chain: T1 sequence (A8QYL1 15-501 A366G)
As to B2, in data set [2], the Km result is recorded as “(4.1±0.4)×10^−1 mM”, the catalytic constant (kcat) was 1.67 ± 0.167 s⁻¹ and the kcat/Km worked out at 4000 M⁻¹ s⁻¹. Besides, in data set [3], the Michaelis constant (Km) result is given as “(6.3±0.5)×10^−1 mM”, the kcat worked out at 2.17 ± 0.167 s⁻¹ and the specificity constant (kcat/Km) stood at 3500 M⁻¹ s⁻¹.

Values taken from paper PMC9416874 (Carbohydrate research, 2014).
